# Assay outcomes from PubChem.
# UCH37 inh: inhibitors of human deubiquitinating enzyme UCH37 | 330,000 compounds, 0.33% hits | purified proteasome/UCH37, Ub-AMC cleavage fluorescence | Q9Y5K5 | inhibition, % (test concentration not listed);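 active = mean inhibition over replicate wells above about 20%, limit read from the data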;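 note: 0% = compound-free wells with enzyme and 100% = wells lacking proteasome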
# Target sequence (Q9Y5K5 whole entry, looked up): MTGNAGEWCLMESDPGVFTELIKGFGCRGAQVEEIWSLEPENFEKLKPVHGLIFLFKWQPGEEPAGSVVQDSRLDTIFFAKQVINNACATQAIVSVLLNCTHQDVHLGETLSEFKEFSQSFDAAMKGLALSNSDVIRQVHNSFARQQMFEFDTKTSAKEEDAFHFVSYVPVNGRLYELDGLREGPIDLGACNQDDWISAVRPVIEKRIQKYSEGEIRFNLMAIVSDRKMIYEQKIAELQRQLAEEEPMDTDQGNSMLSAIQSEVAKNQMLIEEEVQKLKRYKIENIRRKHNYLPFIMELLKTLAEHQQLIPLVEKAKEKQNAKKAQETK
#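 Reagent: Ub-AMC substrate; assay system: Proteasome-associated human UCH37 deubiquitinase; controls: no-proteasome and no-compound wells; read-out: % inhibition of Ub-AMC cleavage fluorescence; timing: 30 min preincubation with enzyme, 25 min cleavage at room temperature; signal: AMC fluorescence from Ub-AMC cleavage, excitation 355 nm, emission 460 nm; buffer or medium: Tris-HCl pH 7.4 plus ovalbumin, ATP-MgCl2, DTT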
# NR1D1 modulator: modulators of human Rev-erb alpha DNA binding | Rev-erbα–FITC-DNA binding, fluorescence polarization, 90 min | AID 1259318 | activity, % at 10 µM | P20393 | 370,000 compounds, 0.79% hits;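 active = activity above about 14%, limit read from the data; passing the limit was not always enough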;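 note: 0% = DMSO wells with 35 nM protein and 100% = DMSO wells with 750 nM protein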
# PG9 binder: binds the HIV-1 gp120 antibody PG9. TR-FRET gp120-PG9 antibody binding. inhibition, % at 6.7 µM. 360,000 compounds, 0.43% hits. AID 624416; in the data active = inhibition above about 8.5%
# MIN6 prolif: MIN6 beta-cell proliferation induction | 330,000 compounds, 0.29% hits | proliferation, % at 10 µM | MIN6 cells proliferation, ATPlite luminescence, 48 h; cells starved in 0.2% serum; 100% = growth in 10% serum | AID 2380;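 active = compounds whose signal lies at least 3.5 SD above the mean of all wells on their plate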;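 note: 0% = DMSO-treated cells in low-serum medium and 100% = 10% serum control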
# CR mimetic SO: lowers age-related superoxide in aged yeast cells. S. cerevisiae aged cells, superoxide DHE fluorescence; hits give low values. superoxide response (% of plate mean), % at 10 µM. 330,000 compounds, 0.18% hits;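 active = superoxide response under a set limit, about three screen SD below normal, cut at about 65% in these data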;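 note: yeast aged for seven days with compound at 30 °C before DHE staining; 100% = average MFI of all compound-treated wells on the plate with controls excluded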
# Rce1 inh: yeast Ras-converting enzyme inhibition; Q03530; yeast membranes, quenched prenylated peptide cleavage fluorescence; calls only; 290,000 compounds, 0.27% hits; AID 2563;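 active = fall in fluorescence gain of 50% or more versus controls, with final raw signal at or below 3038400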;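 note: plate controls were neutral control wells for no effect and wells lacking membranes for full effect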
# Target sequence (Q03530 whole entry, looked up): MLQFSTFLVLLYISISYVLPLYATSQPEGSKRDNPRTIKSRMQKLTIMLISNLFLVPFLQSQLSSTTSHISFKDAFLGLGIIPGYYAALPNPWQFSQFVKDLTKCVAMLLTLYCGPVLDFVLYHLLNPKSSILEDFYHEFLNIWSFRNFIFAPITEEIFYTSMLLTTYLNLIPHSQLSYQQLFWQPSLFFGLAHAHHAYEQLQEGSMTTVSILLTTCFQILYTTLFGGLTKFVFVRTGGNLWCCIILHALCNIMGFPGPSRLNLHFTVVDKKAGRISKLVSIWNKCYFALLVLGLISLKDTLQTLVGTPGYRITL
# * hit, by the source's call; i = inactive; . = no result given; + = active, no number. In the library only some 1.9% were active in any assay of this set; here they are far more common.
SMILES,UCH37 inh,NR1D1 modulator,PG9 binder,MIN6 prolif,CR mimetic SO,Rce1 inh
CN(C)c1ccc(C(=O)c2ccccc2C(=O)O)c(O)c1,23.0*,-2.5,-1.2,-1.3,99.4,i
Cc1[nH]n(C)c(=O)c1C(=O)c1c(-c2ccccc2Cl)noc1C,0.0,-1.9,1.8,-3.7,65.5*,i
COc1cccc(-c2c(C(=O)N/N=C/c3sccc3C)nnn2-c2nonc2N)c1,.,0.4,-1.1,8.3,100.2,+
O=C(Nc1cc(Cl)ccc1-n1cncn1)c1ccccc1OC(F)F,0.7,-4.1,0.5,0.0,.,.
COc1cc(-c2nc3ccccn3c2NCC2CCCO2)ccc1O (centres undefined),-437.7,5.0,-7.5,-1.4,90.2,+
COc1ccc(CNC(=O)c2ccccc2NS(C)(=O)=O)cc1,.,-0.4,-1.2,-0.4,98.7,+
CCc1ccc2c(c1)C(=NN(C)C(=S)NC)C(=O)N2,4.1,.,.,.,.,.
COc1ccc2c(c1OC)C(=O)OC2CC(=NNC(N)=O)c1ccccc1 (centres undefined),2.9,.,.,.,.,.
CCCOc1ccc(C(CC)=NNC(=O)C2(C)CC2(Br)Br)cc1 (centres undefined),2.9,.,.,.,.,.
COc1ccc(NC(=O)c2cccnc2Cl)c(S(=O)(=O)N2CCOCC2)c1,0.3,1.3,1.0,-2.7,109.2,i
O=C(CN(c1ccccc1)S(=O)(=O)c1ccc(Cl)cc1)Nc1cccnc1,-0.5,-0.3,-0.4,-3.6,98.5,i
CCc1nnc(NC(=O)c2ccc(-c3cc(C(F)(F)F)ccc3Cl)o2)s1,-5.4,10.3,-0.9,-3.2,111.6,i
CN(CC#CC(O)(c1ccccc1)c1ccccc1)C(C)(C)C,1.9,0.1,-0.9,-0.7,65.4*,i
COc1ccc(OC)c(Cc2nnc(CCC(=O)N3CCN(C4CCCC4)CC3)o2)c1,.,-5.6,1.2,0.8,106.5,+
COc1ccccc1/C=C/C=NNC(=O)CC1C(=O)NN=C1C (centres undefined),6.2,.,.,.,.,.
CC(=O)Nc1ccc(S(=O)(=O)Nc2ccc(Cl)nn2)cc1,6.6,-4.7,0.0,3.0,93.0,i
O=c1[nH]cccc1-c1nc2ccccc2n1Cc1cccc(Cl)c1,-219.8,-2.0,-1.4,-1.9,126.0,+
N#CCCn1cc(C=NNC(=O)c2ccncc2)c(-c2ccc(F)cc2)n1,3.7,.,.,.,.,.
O=C(C(=O)N1CCCCCC1)c1c[nH]c2ccccc12,6.0,3.5,-1.8,1.4,88.8,i
Nc1c(S(=O)(=O)O)cc(NC(=O)c2ccccc2)c2c1C(=O)c1ccccc1C2=O,33.1*,.,.,-4.0,129.3,i
CC(=O)c1cccc2c(O)c(C3=Nc4ccccc4C3=O)[nH]c12,28.1*,-4.7,-30.4,-4.9,101.9,i
COc1cccc2nc3cc(C)c(C)cc3nc12,.,-21.1,-13.6,-4.7,62.7*,i
CCS(=O)(=O)N1CCCC(C(=O)NCC2CCCO2)C1 (centres undefined),31.4*,2.5,-0.1,-6.2,99.8,i
Cc1sc(NC(=O)Cc2ccc3c(c2)OCO3)nc1-c1ccc2c(c1)CCN2C(=O)c1ccc(F)cc1,5.0,2.7,-2.1,-0.6,111.6,i
Cc1ccc(NC(=O)c2ccc(CN3CCc4ccccc4C3)cc2)cc1,22.2*,2.6,-0.9,-3.8,105.4,i
SMILES,UCH37 inh,NR1D1 modulator,PG9 binder,MIN6 prolif,CR mimetic SO,Rce1 inh
Cc1ccc(S(=O)(=O)[N-]c2nc3ccccc3nc2-n2cc[n+](CCC(C)C)c2)cc1,-83.3,-1.6,-4.3,-4.5,101.4,i
Cc1ccc(CN2CCN(C(=O)CCN3C(=O)c4ccccc4C3=O)CC2)cc1,20.2*,-2.0,-0.9,-3.6,105.3,i
Cc1ccc(C(=O)c2c3ccc(C(F)(F)F)cc3nn2CCC(N)=O)cc1,3.3,-3.8,-0.8,-3.2,102.0,+
CC(=NNC(=O)c1ccc(NN=C(C)c2ccc(O)cc2)cc1)c1ccc(O)cc1,-49.3,.,.,.,.,.
CC(C)c1ccc(-c2c(C#N)c(N)nc3c2CCCCC3)cc1,-22.5,2.2,2.0,-1.7,86.5,i
NC(N)=NN=Cc1ccc2cccc(OCc3ccccc3)c2n1,-127.8,.,.,.,.,.
CC(C)(C)NC(=O)NC(=O)COC(=O)COc1ccc2c(c1)CCC2,20.2*,1.7,-0.9,-0.8,122.7,i
Cc1cccc(OCCCN2C(=O)C(=O)c3cc(C)ccc32)c1,0.7,0.2,-1.4,-6.5,104.0,+
COc1cccc2sc3ccc(C#CC4(O)CCCCC4)cc3c(=O)c12,2.5,-0.3,1.0,-8.5,95.6,+
C(=Nn1c2ccccc2c2ccccc21)c1ccco1,6.4,.,.,.,.,.
COC(=O)c1cnc(N2CCCN(S(=O)(=O)c3ccccc3)CC2)nc1C(F)(F)F,-4.6,3.1,-1.5,-2.6,102.2,i
Cc1sc2ncn(N=Cc3ccco3)c(=O)c2c1C,2.5,.,.,.,.,.
COc1ccc(C)cc1NC(=O)CSc1nnc(-c2ccc(OC)c(OC)c2)n1N,2.3,0.1,1.3,3.5,111.4,i
CCOc1ccc(N(Cc2ccc(OC)c(OC)c2)C(=O)c2ccco2)cc1,3.1,-4.5,-0.1,-0.6,88.6,i
COc1ccc(C(=O)ON=C(C)c2cccs2)cc1,6.3,.,.,.,.,.
COc1ccccc1CNC(=O)c1cc(C)nn1-c1ccccc1,0.7,0.2,-1.0,0.5,43.6*,i
CCc1ccc(NC(=O)c2cnc(N3CCN(c4ccccn4)CC3)c3ccccc23)cc1,-57.7,10.2,-3.3,0.7,94.1,+
COc1ccc(C=NOC(=O)Nc2ccc(Cl)cc2)c(OC)c1,1.4,.,.,.,.,.
COc1ccc(NCC(=O)NN=C2CCc3ccccc32)cc1,4.0,.,.,.,.,.
O=C(COC(=O)/C=C/c1cn(-c2ccccc2)nc1-c1ccc2c(c1)OCCO2)NC1CCS(=O)(=O)C1 (centres undefined),-100.1,3.2,-0.2,-4.0,110.1,+
CN(C)C(=S)Nn1c(-c2ccccc2)nc2ccccc2c1=O,25.1*,3.7,-0.7,-1.6,97.5,i
CCc1nc(Nc2ccncc2)c2oc3ccccc3c2n1,-28.4,-11.2,-1.9,0.6,84.1,+
CCn1c(=O)n(CC)c2cc(N)ccc21,1.7,-1.9,-3.0,-1.4,98.5,i
Cc1nnn(-c2nonc2N)c1C(=O)N/N=C/c1cccc2ccccc12,.,-31.6,0.1,3.2,71.9,+
CCN1CCN(CCCNC(=O)C2CCCN(c3nnc(-n4cccc4)s3)C2)CC1 (centres undefined),23.2*,-2.9,0.4,-2.6,93.4,i
CN1C(=CC=C2C=C(I)C(=O)C(I)=C2)C(C)(C)c2ccccc21,10.3,-4.2,-1.0,.,.,.
CSc1cccc(NS(=O)(=O)c2ccc(F)cc2)c1,4.1,-3.9,0.3,-2.4,87.1,i
c1cnn(Cc2cnc(N3CCOCC3)s2)c1,6.0,4.8,-0.3,-2.0,102.6,+
